From ChEMBL document CHEMBL1687733, “Topoisomerase I gene mutations at F270 in the large subunit and N184 in the small subunit contribute to the resistance mechanism of the unicellular parasite Leishmania donovani towards 3,3'-diindolylmethane” (Antimicrob Agents Chemother, 2009)
Activity calls are given as the source filed them.

Columns and labels:
[1] = system: T1, DNA topoisomerase type IB small subunit (Leishmania donovani (strain BPK282A1)), E9B7X3 [N184S]; test: Inhibition of recombinant drug-resistant Leishmania donovani LdDR50 topoisomerase 1b small subunit N184S mutant-mediated religation of 14-mer/25-mer suicide DNA substrate at 20 uM […] by PAGE analysis
T1 sequence (whole entry): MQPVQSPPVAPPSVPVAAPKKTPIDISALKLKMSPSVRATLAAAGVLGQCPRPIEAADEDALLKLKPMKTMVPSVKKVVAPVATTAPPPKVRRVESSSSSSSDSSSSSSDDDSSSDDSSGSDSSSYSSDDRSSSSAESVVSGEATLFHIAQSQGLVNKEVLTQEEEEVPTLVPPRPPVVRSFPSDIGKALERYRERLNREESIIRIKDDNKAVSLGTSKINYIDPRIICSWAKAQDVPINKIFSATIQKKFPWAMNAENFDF
Outline: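 5′-32P-labelled 14-mer annealed to 25-mer suicide substrate (5 nM) cleaved by 0.15 μM reconstituted enzyme at 23°C, ± 20 μM DIM. Complexes moved to 30°C for 2 min; religation started with 300-fold excess 11-mer acceptor for 30, 60, 120 s. Stopped with 1% SDS, trypsin-treated, 23-mer product resolved on sequencing gel.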

[2] = system: T2, DNA topoisomerase I (Leishmania donovani (strain BPK282A1)), E9BRC0 [F270L]; test: Effect on recombinant drug-resistant Leishmania donovani LdDR50 topoisomerase 1b large subunit F270L mutant-mediated cleavage of 25-mer duplex oligonucleotide at 20 uM after 30 mins by PAGE analysis
T2 sequence (whole entry): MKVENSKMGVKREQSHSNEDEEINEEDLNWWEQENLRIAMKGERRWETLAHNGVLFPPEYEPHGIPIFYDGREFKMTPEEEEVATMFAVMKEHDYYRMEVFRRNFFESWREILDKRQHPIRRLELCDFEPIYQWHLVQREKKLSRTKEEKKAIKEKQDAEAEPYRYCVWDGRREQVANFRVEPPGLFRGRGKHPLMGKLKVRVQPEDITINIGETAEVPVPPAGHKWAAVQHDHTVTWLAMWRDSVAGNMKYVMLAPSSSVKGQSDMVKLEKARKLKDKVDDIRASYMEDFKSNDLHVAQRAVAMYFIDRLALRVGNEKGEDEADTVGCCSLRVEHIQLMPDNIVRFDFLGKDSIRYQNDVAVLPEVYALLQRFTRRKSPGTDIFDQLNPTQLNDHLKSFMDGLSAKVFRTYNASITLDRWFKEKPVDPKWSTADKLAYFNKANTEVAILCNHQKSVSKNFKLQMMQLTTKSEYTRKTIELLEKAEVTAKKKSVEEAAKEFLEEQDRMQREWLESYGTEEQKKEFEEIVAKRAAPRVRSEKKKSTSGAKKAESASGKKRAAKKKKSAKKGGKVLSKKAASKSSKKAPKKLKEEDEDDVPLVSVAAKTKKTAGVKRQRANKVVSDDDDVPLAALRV
Outline: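 5′-32P-labelled 25-mer duplex (10 nM) incubated with reconstituted mutant enzyme (0.2 μM, 20-fold molar excess) and DIM 5–20 μM for 30 min (Methods 37°C; legend 23°C). Stopped with SDS, trypsin-treated, resolved on 12% denaturing polyacrylamide-urea gel; cleaved 12-mer detected by autoradiography.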

[3] = system: Leishmania donovani; test: Inhibition of recombinant drug-resistant Leishmania donovani LdDR50 topoisomerase 1b large subunit K430N mutant and small subunit N184S mutant-mediated relaxation of supercoiled pBluescript SK(+) DNA at up to 50 uM after 30 mins using ethidium bromide staining
Outline: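 Reconstituted recombinant enzyme (30 fmol) with 90 fmol supercoiled pBluescript SK(+) DNA (3:1 DNA:enzyme), 30 min at 37°C with DIM (1–50 μM for fully mutant enzyme; 10 μM for single-site mutants); 4% DMSO vehicle control. Products on 1% agarose, ethidium bromide (0.5 μg/ml) stained; supercoiled monomer band quantified.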

[4] = Binding affinity to recombinant drug-resistant Leishmania donovani LdDR50 topoisomerase 1b after 24 hrs by equilibrium dialysis method
Outline: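 Recombinant His-tagged subunits expressed in E. coli BL21(DE3) pLysS, purified on Ni-NTA then phosphocellulose, reconstituted 1:1. Enzyme 200 μM with DIM 1–20 μM in 20 mM Tris-HCl pH 7.5, 50 mM NaCl, 10 mM MgCl2 for 30 min at 37°C, then dialysed (12–14 kDa cutoff) 24 h at 25°C. Free DIM measured by absorbance (ε 6.6 × 10^4 M−1); KD from saturation plot.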

SMILES: c1ccc2c(Cc3c[nH]c4ccccc34)c[nH]c2c1 [ARUNDINE]
- inhibition [1]: Active
- Activity [2]: inactive
- inhibition [3]: Active
- Kd [4]: 240 µM
